Laboratory results published in ChEMBL document CHEMBL4813972, “A grafted peptidomimetic for EGFR heterodimerization inhibition: Implications in NSCLC models” (Eur J Med Chem, 2021).
Activity calls are given as the source filed them. No cut-off for these calls is given here.

Tests used:
BT-474 = assay: Antiproliferative activity against human BT-474 cells overexpressing HER2 assessed as cell growth inhibition incubated for 72 hrs by cell titer glo assay; type: functional, cell-based; settings: BT-474, 72 h
MCF7 = assay: Antiproliferative activity against human MCF7 cells with silenced HER2 assessed as cell growth inhibition incubated for 72 hrs by cell titer glo assay; type: functional, cell-based; settings: MCF7, 72 h
How it was run: (§1)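 Cells seeded at 1×10^4 per well, left overnight at 37 °C/5% CO2, then exposed to a concentration series of peptide (up to 200, down to 0.01 μM) for 72 h. 1% SDS and 1% DMSO served as controls. Cells were PBS-washed, CellTiter-Glo added and luminescence read. IC50 taken from three independent experiments per cell line.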

A549 [1] = assay: Antiproliferative activity against human A549 cells overexpressing HER2 assessed as cell growth inhibition incubated for 72 hrs by cell titer glo assay; type: functional, cell-based; settings: A549, 72 h; how it was run: as §1
MCF-10A = assay: Cytotoxicity against human MCF-10A cells assessed as cell growth inhibition incubated for 72 hrs by cell titer glo assay; type: cell-based; how it was run: as §1
[2] = biological target: Receptor tyrosine-protein kinase erbB-2 (Homo sapiens) (UniProt P04626); assay: Binding affinity to HER2 ECD (unknown origin) by SPR analysis
[3] = biological target: Receptor tyrosine-protein kinase erbB-2 (Homo sapiens) (UniProt P04626); assay: Binding affinity to HER2 domain IV (unknown origin) by SPR analysis
[4] = biological target: Receptor tyrosine-protein kinase erbB-2 (Homo sapiens) (UniProt P04626); assay: Binding affinity to HER2 (unknown origin) assessed as reduction in heterodimerization of HER2/EGFR by competitive based SPR analysis
How it was run: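 Competitive SPR: EGFR with EGF immobilized on a CM5 chip. HER2 protein fixed at 200 nM was preincubated 15 min in HEPES buffer with varying peptide, then injected. Read-out was the drop in response units. Surface regenerated with glycine pH 2.2 between injections.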

[5] = biological target: T1, Epidermal growth factor receptor and ErbB2 (HER1 and HER2) (Homo sapiens) (UniProt P04626+P00533); assay: Inhibition of HER2/EGFR dimerization in human A549 cells incubated for 48 hrs by proximity ligation assay; type: cell-based; settings: dose 0.5-1 µM
How it was run: (§2)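 A549 or Calu-3 cells (~1×10^4/well) on chamber slides, treated 48 h with 0.5 or 1 μM peptide. Controls: no compound, and one primary antibody omitted. Cells fixed in cold methanol, primary antibodies (EGFR, HER2, HER3) applied overnight at 4 °C, then PLA probes. Red fluorescence imaged at 40x and quantified over 3–6 fields.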

[6] = biological target: T1, Epidermal growth factor receptor and ErbB2 (HER1 and HER2) (Homo sapiens); assay: Inhibition of HER2/EGFR dimerization in human Calu-3 cells incubated for 48 hrs by proximity ligation assay; type: cell-based; settings: dose 0.5-1 µM; how it was run: as §2
A549 [7] = assay: Effect on HER2 expression in human A549 cells at 1 uM incubated for 40 hrs by Western blot analysis; type: functional, cell-based
[8] = biological target: Receptor tyrosine-protein kinase erbB-2 (Homo sapiens) (UniProt P04626); assay: Inhibition of HER2 ECD in human A549 cells assessed as reduction in Akt phosphorylation at 1 uM incubated for 40 hrs by Western blot analysis; type: cell-based
[9] = Thermal stability of compound at 15 uM incubated at 25 to 75 degC by Circular dichroism spectrometry; type: physicochemical
How it was run: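 Peptide at 15 μM in acetonitrile. Ellipticity recorded from 25 to 75 °C in 5 °C steps.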

[10] = Thermal stability of compound at 15 uM incubated at 25 to 75 degC by MALDI-TOF analysis; type: physicochemical
How it was run: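 Peptide at 15 μM in acetonitrile heated from 25 to 75 °C. Mass checked at 25, 50 and 70 °C and at the end of the run.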

[11] = Thermal stability of compound at 15 uM incubated at 25 to 75 degC in presence of DTT by circular dichroism spectrometry; type: physicochemical
Calu-3 = assay: Antitumor activity in human Calu-3 cells xenografted in Foxn1nu/Foxn1+ mouse assessed as reduction in tumor growth at 8 mg/kg, IT(Intratumoral) administered thrice a week for 21 days and measured on day 21 relative to control; type: functional, organism-based; settings: time 21.0 day
[12] = Toxicity in Foxn1nu/Foxn1+ mouse xenografted with human Calu-3 cells assessed as effect on body weight at 8 mg/kg, IT(Intratumoral) administered thrice a week for 28 days and measured on day 28; type: organism-based; settings: in vivo, other, 672 h, time 28 day
Mus musculus [13] = assay: In vivo inhibition of HER2/EGFR dimerization in human Calu-3 cells xenografted in Foxn1nu/Foxn1+ mouse at 8 mg/kg, IT(Intratumoral) administered thrice a week for 28 days and measured on day 28 by proximity ligation assay; type: functional, organism-based; settings: time 28.0 day
How it was run: (§3)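 Tumors taken from the Calu-3 intratumoral study (8 mg/kg three times weekly, 28 days). Two tumors frozen at −80 °C, homogenized and immunoblotted for p-HER2. Others fixed, paraffin-embedded and sectioned at 5 μm. Sections underwent citrate pH 6.0 antigen retrieval, H2O2 block and BSA/NGS/Triton block, EGFR/HER2 primaries overnight at 4 °C, then PLA probes; imaged at 10X/40X.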

Mus musculus [14] = assay: In vivo inhibition of HER2 in human Calu-3 cells xenografted in Foxn1nu/Foxn1+ mouse assessed as reduction in HER2 phosphorylation at 8 mg/kg, IT(Intratumoral) administered thrice a week for 28 days and measured on day 28 by Western blot analysis; type: functional, organism-based; settings: time 28.0 day; how it was run: as §3
A549 [15] = assay: Antitumor activity in Red-Fluc transfected human A549 cells harbouring KRAS mutant/wild type EGFR xenografted in Foxn1nu/Foxn1+ mouse assessed as reduction in tumor growth by measuring relative luminescence intensity at 6 mg/kg, iv treated twice a week measured after 2 weeks relative to vehicle; type: functional, organism-based
[16] = Toxicity in BALB/c mouse assessed as Ki-67 expression in CD4+ at 6 mg/kg, iv administered on day 0 and 10 and spleenocytes collected on day 13 and incubated for 48 hrs by flow cytometry analysis; type: organism-based; settings: in vivo, 360 h, time 15 day
How it was run: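 Female BALB/c mice given 6 mg/kg peptide in PBS i.v. (or PBS) on days 0 and 10, 12 mice in total. Splenocytes harvested day 13, RBC-lysed, and ≥2×10^6 cultured 48 h in RPMI/10% FBS with control media or peptide. Cells then stained for viability, CD3/CD4/CD8a and intracellular Ki67, and analyzed by flow cytometry.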

[17] = biological target: ErbB-2/ErbB-3 heterodimer (Homo sapiens) (UniProt P04626+P21860); assay: Inhibition of HER2/HER3 dimerization in human Calu-3 cells incubated for 48 hrs by proximity ligation assay; type: cell-based; how it was run: as §2
NCI-H1975 [18] = assay: Synergistic antiproliferative activity against human NCI-H1975 cells assessed as combination index after 72 hrs in presence of erlotinib by cell titer glo assay; type: functional
NCI-H1975 [19] = assay: Synergistic antiproliferative activity against human NCI-H1975 cells assessed as combination index after 72 hrs in presence of lapatinib by cell titer glo assay; type: functional
[20] = Toxicity in Foxn1nu/Foxn1+ mouse xenografted with human A549 cells harbouring KRAS mutant/wild type EGFR assessed as hyper-chromatic nuclei in lung at 6 mg/kg, iv administered twice a week for 5 weeks; settings: in vivo, 840 h
[21] = Toxicity in Foxn1nu/Foxn1+ mouse xenografted with human A549 cells harbouring KRAS mutant/wild type EGFR assessed as eosinophilic cytoplasm in lung at 6 mg/kg, iv administered twice a week for 5 weeks; settings: in vivo, 840 h

Chain of Receptor tyrosine-protein kinase erbB-2 (Homo sapiens) (P04626 whole entry, the tested form may be a part): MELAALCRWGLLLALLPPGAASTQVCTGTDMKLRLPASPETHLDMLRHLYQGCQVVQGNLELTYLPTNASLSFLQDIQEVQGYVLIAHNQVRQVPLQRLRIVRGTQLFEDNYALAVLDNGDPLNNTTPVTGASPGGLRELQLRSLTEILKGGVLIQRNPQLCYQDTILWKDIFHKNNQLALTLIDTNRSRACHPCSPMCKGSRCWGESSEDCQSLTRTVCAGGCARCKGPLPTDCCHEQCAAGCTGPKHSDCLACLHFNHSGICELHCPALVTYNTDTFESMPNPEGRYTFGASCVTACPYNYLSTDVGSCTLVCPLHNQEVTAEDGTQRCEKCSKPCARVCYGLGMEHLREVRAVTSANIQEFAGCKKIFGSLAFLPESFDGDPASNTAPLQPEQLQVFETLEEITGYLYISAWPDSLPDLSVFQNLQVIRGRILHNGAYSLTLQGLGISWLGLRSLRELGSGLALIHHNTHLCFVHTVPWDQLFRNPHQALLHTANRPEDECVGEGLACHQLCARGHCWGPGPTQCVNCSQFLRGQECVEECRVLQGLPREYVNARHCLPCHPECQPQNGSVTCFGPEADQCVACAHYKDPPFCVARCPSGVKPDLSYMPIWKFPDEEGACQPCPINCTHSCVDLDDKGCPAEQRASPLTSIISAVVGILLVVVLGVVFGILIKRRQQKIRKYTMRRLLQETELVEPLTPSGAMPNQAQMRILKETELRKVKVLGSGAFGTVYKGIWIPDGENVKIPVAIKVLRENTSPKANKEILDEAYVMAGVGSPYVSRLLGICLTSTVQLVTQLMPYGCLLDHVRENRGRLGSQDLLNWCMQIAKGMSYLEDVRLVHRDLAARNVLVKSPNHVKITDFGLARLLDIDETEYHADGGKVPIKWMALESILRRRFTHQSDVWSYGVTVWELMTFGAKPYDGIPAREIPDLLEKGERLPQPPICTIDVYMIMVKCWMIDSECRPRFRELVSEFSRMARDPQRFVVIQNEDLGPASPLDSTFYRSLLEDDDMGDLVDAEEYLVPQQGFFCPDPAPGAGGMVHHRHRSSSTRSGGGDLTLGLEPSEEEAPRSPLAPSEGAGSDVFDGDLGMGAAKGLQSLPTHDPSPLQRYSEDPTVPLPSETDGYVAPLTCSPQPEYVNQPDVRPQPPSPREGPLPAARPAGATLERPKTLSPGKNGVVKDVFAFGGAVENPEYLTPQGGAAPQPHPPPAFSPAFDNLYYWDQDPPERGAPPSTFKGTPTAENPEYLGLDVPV

Compound: CC[C@H](C)[C@H]1C(=O)NC(=O)[C@H](CCCNC(=N)N)NC(=O)C[C@@H](c2cccc3ccccc23)NC(=O)N[C@H]2CSSC[C@H](NC(=O)C[C@@H](c3cccc4ccccc34)NC(=O)[C@H](CCCNC(=N)N)NC(=O)[C@@H]3CCCN3C(=O)[C@@H]3CCCN13)C(=O)N[C@@H](Cc1ccccc1)C(=O)N1CCC[C@H]1C(=O)N[C@@H](CC(=O)O)C(=O)NC(=O)[C@H](CC(=O)O)NC(=O)[C@H](Cc1ccccc1)NC2=O
- IC50 (BT-474): 280 nM
- IC50 (MCF7): > 20000 nM
- IC50 (A549 [1]): 369 nM
- IC50 (MCF-10A): > 40000 nM
- Activity [2]: Dose-Dependent Effect
- Activity [3]: Dose-Dependent Effect
- Activity [4]: Active
- inhibition [5]: Dose-Dependent Effect
- inhibition [6]: Dose-Dependent Effect
- Activity (A549 [7]): inactive
- inhibition [8]: Active
- Stabilty [9]: Stable
- Stabilty [10]: Stable
- Stabilty [11]: Stable
- Activity (Calu-3): Active
- Activity [12]: Non-Toxic
- inhibition (Mus musculus [13]): Active
- inhibition (Mus musculus [14]): Active
- Activity (A549 [15]): Active
- Activity [16]: Non-Toxic
- inhibition [17]: Dose-Dependent Effect
- CI (NCI-H1975 [18]): 0.76
- CI (NCI-H1975 [19]): 0.83
- Activity [20]: Non-Toxic
- Activity [21]: Non-Toxic
